Data from ChEMBL document CHEMBL4715754, “Slowing down fat digestion and absorption by an oxadiazolone inhibitor targeting selectively gastric lipolysis” (2016).

Legend:
[1] = target: T1, Gastric triacylglycerol lipase (Canis lupus familiaris) (UniProt P80035); test: Inhibition of recombinant dog gastric lipase assessed as residual activity at 4.1 mg/ml under gastric phase at pH 5.5 using solid test meal measured up to 30 mins relative to control; conditions: time min <=30
T1 sequence (whole entry): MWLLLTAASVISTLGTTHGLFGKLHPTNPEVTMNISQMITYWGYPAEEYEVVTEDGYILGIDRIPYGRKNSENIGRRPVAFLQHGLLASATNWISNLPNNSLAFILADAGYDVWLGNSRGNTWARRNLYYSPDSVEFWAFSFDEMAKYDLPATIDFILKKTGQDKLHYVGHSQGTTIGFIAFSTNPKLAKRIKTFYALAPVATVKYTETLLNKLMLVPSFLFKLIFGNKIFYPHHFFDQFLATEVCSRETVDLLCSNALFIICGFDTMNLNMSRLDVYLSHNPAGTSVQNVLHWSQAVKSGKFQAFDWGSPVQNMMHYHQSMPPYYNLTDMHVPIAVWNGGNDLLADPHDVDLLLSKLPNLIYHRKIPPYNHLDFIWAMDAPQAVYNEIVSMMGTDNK
Outline: (§1)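 Gastric phase: 15 mL liquid or solid test meal (506 mg TAG) premixed with 734 µL of 4.1 mg/mL DMSO stock (2.94 mg, 7.262 µmol), then DGL to 17 µg/mL final, pH 5.5, 37 °C, stirred. Samples at 1, 15, 29 min; residual DGL activity by pH-stat; lipolysis level from TLC-FID of lipid extracts. DMSO-only controls; n = 3.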

[2] = organism: Homo sapiens; test: Inhibition of human pancreatic carboxylesterase preincubated for 30 mins at 25 degreeC
Outline: (§2)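 hCEH (1 mg/mL in 10 mM MES pH 6.5, 150 mM NaCl) pre-incubated 30 min at 25 °C with inhibitor from DMSO stock at various molar excesses, no substrate. Residual activity by pH-stat on tributyrin emulsion at 37 °C in 1 mM Tris-HCl pH 8.0, 100 mM NaCl, 5 mM CaCl2, 1 mM NaTDC. Relative to DMSO-only control; at least triplicate.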

[3] = target: T2, Pancreatic lipase-related protein 2 (Cavia porcellus) (UniProt P81139); test: Inhibition of recombinant guinea pig PL-RP2 expressed in Aspergillus oryzae preincubated for 30 mins at 25 degreeC
T2 sequence (whole entry): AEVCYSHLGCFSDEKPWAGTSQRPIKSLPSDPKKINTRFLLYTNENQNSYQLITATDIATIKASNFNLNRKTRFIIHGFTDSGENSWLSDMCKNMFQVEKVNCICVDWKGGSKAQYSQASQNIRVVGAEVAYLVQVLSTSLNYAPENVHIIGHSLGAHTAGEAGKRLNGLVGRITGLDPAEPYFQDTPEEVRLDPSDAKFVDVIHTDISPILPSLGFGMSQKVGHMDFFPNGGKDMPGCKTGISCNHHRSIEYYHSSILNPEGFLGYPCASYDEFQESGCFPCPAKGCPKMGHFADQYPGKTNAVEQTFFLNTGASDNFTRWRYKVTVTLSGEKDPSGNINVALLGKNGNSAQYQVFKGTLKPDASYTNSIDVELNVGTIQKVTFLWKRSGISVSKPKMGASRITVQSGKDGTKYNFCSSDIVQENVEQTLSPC

[4] = target: T1, Gastric triacylglycerol lipase (Canis lupus familiaris); test: Inhibition of recombinant dog gastric lipase at 4.1 mg/ml under gastric phase at pH 5.5 using liquid test meal measured up to 30 mins relative to control; conditions: time min <=30; outline: as §1
[5] = target: T2, Pancreatic lipase-related protein 2 (Cavia porcellus); test: Inhibition of recombinant guinea pig PL-RP2 expressed in Aspergillus oryzae at 4:1 molar excess compound concentration preincubated for 30 mins at 25 degreeC relative to control
[6] = target: T1, Gastric triacylglycerol lipase (Canis lupus familiaris); test: Inhibition of recombinant dog gastric lipase at 20:1 molar excess compound concentration preincubated for 30 mins at 25 degreeC relative to control
[7] = target: T1, Gastric triacylglycerol lipase (Canis lupus familiaris); test: Inhibition of recombinant dog gastric lipase assessed as residual activity at 4.1 mg/ml under gastric phase at pH 5.5 using liquid test meal measured up to 30 mins relative to control; conditions: time min <=30; outline: as §1
[8] = target: T1, Gastric triacylglycerol lipase (Canis lupus familiaris); test: Inhibition of recombinant dog gastric lipase assessed as lipolysis level at 4.1 mg/ml under gastric phase at pH 5.5 using solid test meal measured up to 30 mins (reference value: 13 +/- 1.2 %); parameters: scale not given: the % may be the effect or the level left; conditions: time min <=30; outline: as §1
[9] = target: T1, Gastric triacylglycerol lipase (Canis lupus familiaris); test: Inhibition of recombinant dog gastric lipase at 4.1 mg/ml under gastric phase at pH 5.5 using solid test meal measured up to 30 mins relative to control; conditions: time min <=30; outline: as §1
[10] = organism: Homo sapiens; test: Inhibition of human pancreatic carboxylesterase at 20:1 molar excess compound concentration preincubated for 30 mins at 25 degreeC relative to control; outline: as §2
[11] = target: T1, Gastric triacylglycerol lipase (Canis lupus familiaris); test: Inhibition of recombinant dog gastric lipase assessed as lipolysis level at 4.1 mg/ml under gastric phase at pH 5.5 using liquid test meal measured up to 30 mins (reference value: 22.3 +/- 1.4 %); parameters: scale not given: the % may be the effect or the level left; conditions: time min <=30; outline: as §1
[12] = target: T1, Gastric triacylglycerol lipase (Canis lupus familiaris); test: Inhibition of recombinant dog gastric lipase assessed as lipolysis level at 4.9 mg/ml under gastric phase at pH 5.5 using liquid test meal measured up to 30 mins (reference value: 22.3 +/- 1.4 %); parameters: scale not given: the % may be the effect or the level left; conditions: time min <=30
Outline: (§3)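 In vitro two-phase digestion at 37 °C, 1,000 rpm: 15 mL liquid or solid test meal (506 mg TAG) was premixed with 7.262 µmol inhibitor in DMSO (DMSO-only control). Gastric phase: DGL 17 µg/mL final, pH 5.5. Duodenal phase from 30 min: pancreatic extract plus bovine bile added (PPL 250 µg/mL, bile salts 4.0 mM), pH 6.25. Lipids in samples were quantified by TLC-FID; LL% is (MAG+FFA) relative to 3×initial TAG; n = 3.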

[13] = target: T1, Gastric triacylglycerol lipase (Canis lupus familiaris); test: Inhibition of recombinant dog gastric lipase assessed as lipolysis level at 4.9 mg/ml under gastric phase at pH 5.5 using solid test meal measured up to 30 mins (reference value: 13 +/- 1.2 %); parameters: scale not given: the % may be the effect or the level left; conditions: time min <=30; outline: as §3
[14] = target: T3, Pancreatic triacylglycerol lipase (Sus scrofa) (UniProt P00591); conditions: dose 4.9 mg/ml, time 30-90 min
T3 sequence (whole entry): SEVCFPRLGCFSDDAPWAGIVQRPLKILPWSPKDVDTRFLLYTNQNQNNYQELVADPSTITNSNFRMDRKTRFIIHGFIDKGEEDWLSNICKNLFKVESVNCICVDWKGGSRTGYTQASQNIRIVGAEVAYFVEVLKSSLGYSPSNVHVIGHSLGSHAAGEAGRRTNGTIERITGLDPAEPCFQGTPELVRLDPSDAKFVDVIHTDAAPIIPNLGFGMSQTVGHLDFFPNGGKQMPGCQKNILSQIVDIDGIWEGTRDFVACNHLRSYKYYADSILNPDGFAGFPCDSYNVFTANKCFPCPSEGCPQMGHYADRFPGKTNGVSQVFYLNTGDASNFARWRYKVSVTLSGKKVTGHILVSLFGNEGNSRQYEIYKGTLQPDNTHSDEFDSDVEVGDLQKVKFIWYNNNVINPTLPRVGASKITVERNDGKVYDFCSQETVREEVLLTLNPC

[15] = target: T3, Pancreatic triacylglycerol lipase (Sus scrofa); conditions: dose 4.9 mg/ml, time 30-90 min; remark: listed apart in the source
[16] = target: T3, Pancreatic triacylglycerol lipase (Sus scrofa); conditions: dose 4.9 mg/ml, time 30-90 min; remark: listed apart in the source

Row | Structure (SMILES) | Activity [1] [%] | XI50 [2] [molar excess] | XI50 [3] [molar excess] | inhibition [4] [%] | inhibition [5] [%] | inhibition [6] [%] | Activity [7] [%] | Activity [8] [%] | inhibition [9] [%] | inhibition [10] [%] | Activity [11] [%] | Activity [12] [%] | Activity [13] [%] | inhibition [14] [%] | inhibition [15] [%] | inhibition [16] [%]
1 | O=c1oc(OCCOCc2ccccc2)nn1-c1cccc(Oc2ccccc2)c1 | 2.8 | 1.42 | 0.64 | 100 | 60.6 | 91.5 | 0 | 3.1 | 97.2 | 71.5 | 4.5 |  |  |  |  | 
2 | CCCCCCCCCCC[C@@H](C[C@@H]1OC(=O)[C@H]1CCCCCC)OC(=O)[C@@H](CC(C)C)NC=O |  |  |  |  |  |  |  |  |  |  |  | 0 | 2.1 | 86.6 | 100 | 100
